Experiment [1] is described as follows: Maximum velocity constant of the rate of phosphorylation was determined against PRPP synthetase. In outline: (§1)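 PRPP synthetase (0.04 unit) in 10.0 mM potassium phosphate pH 8.0 with 5.0 mM MgCl2, 2.5 mM PRPP and substrate. Reaction linear; stopped with MeOH after 4 h. Diphosphate products quantified by anion-exchange HPLC.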
The nature of experiment [2]: Michaelis rate constant is determined by the Lineweaver and Burk method against PRPP synthetase. In outline:
as §1

The target of experiment [3] is T1, Adenosine deaminase (Bos taurus) (UniProt P56658).
T1 sequence (whole entry): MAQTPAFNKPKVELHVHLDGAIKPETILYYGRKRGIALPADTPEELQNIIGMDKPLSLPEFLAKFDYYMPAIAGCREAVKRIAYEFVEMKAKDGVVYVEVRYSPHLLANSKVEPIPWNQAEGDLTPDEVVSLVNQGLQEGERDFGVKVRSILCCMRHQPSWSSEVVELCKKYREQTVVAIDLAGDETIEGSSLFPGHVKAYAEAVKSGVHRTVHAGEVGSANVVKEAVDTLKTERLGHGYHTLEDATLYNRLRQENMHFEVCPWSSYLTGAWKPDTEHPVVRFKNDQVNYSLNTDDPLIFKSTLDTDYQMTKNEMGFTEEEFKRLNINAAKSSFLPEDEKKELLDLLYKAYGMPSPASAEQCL
As to the kind of experiment: Maximum velocity constant against adenosine deaminase. In short, it runs like this: (§2)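 Calf mucosal adenosine deaminase in buffer solution. Reaction velocity measured as µmol/min per mg enzyme across substrate concentrations.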

Experiment [4] has as its system Thymidine kinase (Herpes simplex virus 1). As to the kind of experiment: Maximum velocity constant of the rate of phosphorylation was determined in the presence of HSV thymidine kinase.
The subject of a further experiment is Vero. Nature of the experiment: Michaelis rate constant is determined by the Lineweaver and Burk method against Vero cell thymidine kinase. The experiment is classed as functional, cell-based. To be noted: Chlorocebus sabaeus.
Experiment [5] addresses T1, Adenosine deaminase (Bos taurus). Nature of the experiment: Maximum velocity constant of the rate of deamination was determined against adenosine deaminase. In outline:
as §2

Experiment [6] has as its system Thymidine kinase (Herpes simplex virus 1). Nature of the experiment: Maximum velocity constant of the rate of phosphorylation was determined against HSV thymidine kinase.
Experiment [7] in a line: Maximum velocity constant of the rate of phosphorylation was determined against PRPP synthetase.

SMILES strings stand for the structures.

By Km is commonly meant the substrate concentration at which the rate is half of its maximum. `Nc1ncnc2c1ncn2[C@@H]1O[C@H](COP(=O)(O)O)[C@@H](O)[C@H]1O` yielded a Relative Vmax in experiment [1] of 14. In addition, in experiment [2], the Km turned out to be 240 µM.

On to `Nc1ncnc2c1ncn2COCCO`, for which the Relative Vmax in experiment [3] is 1.5; in experiment [4], below 3. Besides, in the experiment with Vero, the Km was above 3 µM.

Take `Nc1ncnc2ncn(COCCO)c12`: in experiment [5], the Relative Vmax came to 1.5. The Km in the experiment with Vero is above 3 µM.

The compound `Nc1nc(O)c2c(ncn2COCCO)n1` registered a Relative Vmax in experiment [6] of 28.

On to `Nc1ncnc2ncn(CCOCP(=O)(O)O)c12`, for which the Relative Vmax in experiment [7] worked out at 0.013.

In turn, `Nc1ncnc2c1ncn2[C@@H]1O[C@H](CO)[C@@H](O)[C@@H]1O` showed a Relative Vmax in experiment [5] of 1. Besides, the Km in the experiment on Vero stood at 2.2 µM.

The record behind these values is ChEMBL document CHEMBL1134666, “Design, synthesis, and biological evaluation of novel nucleoside and nucleotide analogues as agents against DNA viruses and/or retroviruses” (J Med Chem, 2001).
